PREPL inhibitor – human PREPL enzyme inhibition. recombinant PREPL, fluorescence polarization activity-based probe. 320,000 tested, 0.68% active. inhibition, % at 5.96 µM. Q4J6C6; in the data active = inhibition above about 43%;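 note: 0% = enzyme with DMSO and 100% = wells lacking enzyme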
MC4R ag barr – agonists of human melanocortin 4 receptor (MC4R) beta-arrestin | activation, % at 8.9 µM | 360,000 tested, 0.98% active | P32245 | U2OS MC4R beta-arrestin complementation, luminescence; percent of melanotan II response, DMSO zero;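 active = activation above a per-plate cutoff, the mean activation of sample wells on that plate plus 3 SD, cut at about 8% in these data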
NTR1 ag – agonists of human neurotensin receptor NTR1 | activation, % at 20 µM | 330,000 tested, 0.17% active | P30989 | NTR1-U2OS beta-arrestin-GFP spot imaging, agonist mode;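 active = activation at or above 40% of the spot to cytoplasm intensity ratio, with at least 20 cells analyzed; inconclusive = wells under 20 cells, flagged as cytotoxic or low count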;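 note: 0% = DMSO without peptide and 100% = 100 nM NTR1 peptide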
Target sequence (P30989 whole entry, looked up): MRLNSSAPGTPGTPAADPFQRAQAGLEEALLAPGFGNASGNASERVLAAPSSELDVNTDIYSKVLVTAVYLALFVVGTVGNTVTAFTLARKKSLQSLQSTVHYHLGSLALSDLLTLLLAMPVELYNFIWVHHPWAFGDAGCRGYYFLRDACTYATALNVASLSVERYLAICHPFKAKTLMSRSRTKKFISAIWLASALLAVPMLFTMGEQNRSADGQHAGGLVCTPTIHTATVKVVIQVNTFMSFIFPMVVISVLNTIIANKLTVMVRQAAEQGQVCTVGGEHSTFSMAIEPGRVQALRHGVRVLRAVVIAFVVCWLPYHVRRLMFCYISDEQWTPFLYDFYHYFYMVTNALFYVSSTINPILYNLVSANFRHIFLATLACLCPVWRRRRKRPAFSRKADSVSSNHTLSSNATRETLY
MC4R antag cAMP – antagonists of human melanocortin 4 receptor (MC4R). MC4R-expressing cells, MTII-stimulated cAMP, LANCE TR-FRET. 360,000 tested, 0.48% active. P32245. AID 540295. inhibition, % at 6.5 µM;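 active = inhibition above its plate's cutoff, the mean of tested wells on that plate plus 3 SD, cut at about 29% in these data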;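 note: 0% = Melanotan II alone and 100% = Melanotan II plus saturating MCL0020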
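Material: U2OS-MC4R stable cell line | Reagent: Melanotan II challenge after compound preincubation | Doses: One concentration, 6.5 µM nominal | Incubation: 30-min compound preincubation, 1-h Melanotan II challenge, 1-h detection, room temperature | Signal: TR-FRET cAMP assay | Replicates: One well per compound, no replicates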
m5-HT2A agonist – activates the mouse 5-HT2A serotonin receptor | 360,000 tested, 0.66% active | P35363 | CHO-K1 mHTR2A beta-arrestin complementation, luminescence; percent of 30 µM serotonin response | activation, % at 7.6 µM;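 active = activation above a run cutoff, the mean activation of all tested compounds plus 3 SD, cut at about 14% in these data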;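 note: 0% = plate median of compound wells and 100% = 30 µM serotonin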
Hep lipid drop – hepatic lipid droplet formation modulation | AML12 mouse hepatocytes, oleate lipid droplets, BODIPY imaging | 240,000 tested, 0.4% active | AID 1656 | inhibition, % at 6.5 µM;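 active = lipid droplet intensity inhibited by at least 50%, with more than 500 cells counted; inconclusive = wells with under 300 cells, treated as cytotoxic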
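Test system: AML12 mouse liver cells; schedule: overnight exposure; technique: high-content imaging of BODIPY-stained droplets and DAPI nuclei; read-out: % inhibition of corrected integrated BODIPY droplet signal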
Starred values were filed as active, the others as inactive; ? = inconclusive; / = not tested or not shown. This is a sample that favours compounds with a hit; in the whole collection about 2.7% have one here.

SMILES	PREPL inhibitor	MC4R ag barr	NTR1 ag	MC4R antag cAMP	m5-HT2A agonist	Hep lipid drop
Cc1ccnc(NC(=O)CCCc2c[nH]c3ccccc23)c1	7	-2	1	22	-2	0
O=C(c1cccc(S(=O)(=O)N2CCOCC2)c1)N1CCN(c2ncccn2)CC1	/	1	/	-1	3	/
COC(=O)c1ccc(NC(=O)CN(C)S(=O)(=O)c2ccc(OC)c(C)c2)cc1	13	8.3*	0	0	-1	-8
Cc1cc(C(=O)Nc2c[nH]c(=O)[nH]c2=O)ccc1[N+](=O)[O-]	2	0	0	7	-1	/
CN(C)C(=O)c1cccc(-c2cnc3c(NC=O)cc(-c4cccc(F)c4)cn23)c1	/	5	/	-16	6	/
CC(=O)Nc1cc(-c2ccccc2F)cn2c(-c3ccccc3)cnc12	/	8.3*	/	10	-7	/
COc1cc2c3nnc(-c4ccc(F)cc4)c-3cn(Cc3ccccc3F)c2cc1OC	/	12*	/	2	10	-9
O=C(CSc1nnc(-c2ccc(Br)cc2)o1)Nc1cccc(C(=O)O)c1	-5	-1	0	14	-1	2
O=C(c1cc(COc2c(F)cccc2F)on1)N1CC[C@@H]2CCCC[C@H]2C1	/	0	/	-1	-4	/
O=C(Nc1nc(-c2ccc(Cl)cc2Cl)cs1)C1CCCO1 (configuration not stated)	-4	0	3	-6	0	54*
CCc1nc2c(OCc3ccc(F)cc3)cccn2c1N(C)C(=O)C(C)C	/	0	/	-1	4	/
CCn1c(CSc2nnc(-c3cccnc3)n2-c2ccccc2C)nc2cc(C(=O)O)ccc21	49*	/	0	/	/	-11
Cc1cc(NC(=O)c2ccc(COc3ccc(Cl)c(C)c3)o2)no1	4	9.4*	0	-1	7	-2
Cc1ccc2c(c1)CCCO[C@]21O[C@H](CCO)C[C@H](O)[C@H]1O	/	/	/	/	0	/
CC(C)(C)c1cc(NCCCn2ccnc2)n2ncc(-c3ccc(Cl)cc3)c2n1	38	0	17	14	-4	/
COc1cc(-c2cnc3c(NC=O)cc(-c4cccnc4)cn23)cc(OC)c1OC	/	1	/	-53	6	/
CCCn1c(C)cc(C(=O)COC(=O)c2cc(=O)[nH]c3ccccc23)c1C	/	8.9*	/	-4	1	/
COc1ccc([N+](=O)[O-])cc1C1NN=C(c2ccccc2O)S1 (configuration not stated)	3	10*	4	3	3	/
Cc1nc2cc(C(=O)NCc3cccnc3)ccc2n1-c1ccc(F)cc1F	1	-2	-1	0	-2	7
COc1ccc(Cl)c(-c2cc(C(=O)NCc3ccc(C(F)(F)F)cc3)[nH]n2)c1	/	9.5*	/	-3	-7	/
O=C(CNCCc1ccccc1)Nc1ccc(C(=O)N2CCCCC2)cc1	11	-1	1	14	-5	2
COc1cccc(-c2cc(C(=O)Nc3cc(C)on3)no2)c1	8	8.5*	0	1	4	/
Cc1ccc(-c2csc(C(O)c3cccc(Cl)c3)n2)cc1C (configuration not stated)	/	-1	/	-2	-2	/
Cc1c(C)n2c(SCC(=O)Nc3cccc4ccccc34)nnc2[nH]c1=O	3	-1	0	1	12	/
Cc1cc2oc(C(=O)Nc3ccc(S(N)(=O)=O)cc3)c(C)c2cc1Cl	13	8.4*	-2	-2	-6	-3
SMILES	PREPL inhibitor	MC4R ag barr	NTR1 ag	MC4R antag cAMP	m5-HT2A agonist	Hep lipid drop
Cc1ccc(NC(=O)c2ccc(S(=O)(=O)N3CCCC3)cc2)nc1	18	-1	0	4	1	/
O=C(NC1CC1)C1=C[C@@H](c2coc3ccccc3c2=O)C[C@@H](OCCCCO)O1	-4	-1	0	8	3	18
Cc1ccc(/C=N/NC(=O)CCCOc2ccc(Cl)cc2Cl)cc1[N+](=O)[O-]	-47	9.0*	8	6	-6	0
COC(=O)CCC(=O)OC1(C)C(=O)C2=CN(CCc3ccccn3)C(c3ccc(OC)cc3)=CC2=C(Br)C1=O (configuration not stated)	44*	-2	2	-1	5	/
CNC(=S)N/N=C/c1c(C)nn(-c2ccccc2)c1Cl	-7	-1	1	12	-3	12
O=C(NCCN1CCN(c2ccccc2)CC1)c1ccc2c(c1)[nH]c(=S)n1c3ccccc3nc21	-1	8.9*	-2	8	-1	0
Cc1cccc(N2CCN(S(=O)(=O)c3ccc(-c4ccc(=O)[nH]n4)o3)CC2)c1C	5	8.3*	0	16	-6	-1
Cn1c(CSCc2ccccc2Cl)n[nH]c1=S	-4	-2	-1	1	6	13
N/C(=N\OS(=O)(=O)c1ccc(Br)cc1)c1ccncc1	7	-2	-3	0	2	/
CCN(CC)S(=O)(=O)c1cccc(NC(=O)Nc2cccc(C(F)(F)F)c2)c1	-2	4	41*	19	-3	-7
COC(=O)CSc1cc(SCC(=O)OC)c(C#N)c(SCC(=O)OC)c1	8	-1	2	14	6	/
CCOc1ccccc1C(=O)N[C@H](C(=O)NNC(=O)c1cccs1)C(C)C	7	-4	0	0	10	/
O=C(CSc1nc(-c2ccco2)cc(C(F)(F)F)n1)Nc1ccc2c(c1)CCC2	-4	3	4	-10	3	-1
COc1cc(/C=N/NC(=O)c2ccc3ccccc3c2)ccc1Oc1ccc([N+](=O)[O-])cn1	-54	-1	0	2	-2	56*
N#Cc1ccc(/C=C/C(=O)c2ccccc2)cc1	-6	-2	61*	19	-8	4
COc1ccc(OC)c(NC(=O)c2csc(Cl)c2OC)c1	20	6	3	5	-2	/
C=C(C)c1cccc(C(C)(C)NC(=O)NC2CCN(Cc3ccccc3)CC2)c1	-3	3	0	5	12	/
CSc1nc2ccc(NC(=O)CS(=O)(=O)c3ccccc3)cc2s1	/	1	/	10	-5	/
COC(=O)CCC(=O)OC1(C)C(=O)C2=CN(CCCCO)C(c3ccc(OC)cc3)=CC2=C(Br)C1=O (configuration not stated)	55*	/	4	/	/	2
COc1ccc(NC(=O)CSc2ccc3nnc(-c4cccnc4)n3n2)c(OC)c1	45*	-1	-1	3	-5	5
O=C1C(=O)c2c(C(=O)c3ccccc3)coc2-c2ccccc21	33	8.7*	9	-16	1	4
